Measured values from ChEMBL document CHEMBL5724801, “EUbOPEN Chemogenomics Library - Multiplex” (2024).
Several values for one entry are separate records, joined by “and”; a condition that tells them apart may be missing. Identical values can stand only once.

Key:
HEK-293T = assay: Multiplex assay against HEK293T; format: toxicity, cell-based; conditions: human
Summary of the method: (§1)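 Values for tubulin, mitochondrial-mass and membrane-permeability phenotypes are per cents of cells with healthy nuclei. These cells were identified by CellPathfinder machine-learning gating of live cells that had been stained at seeding with Hoechst33342, BioTracker Green Microtubule Cytoskeleton Dye, MitoTracker Red and Annexin V Alexa Fluor 680 and imaged on a CQ1 microscope at 37°C and 5% CO2 after compound addition. The gating first set Hoechst high-intensity objects apart from normal cells, then split normal cells into healthy, pyknosed or fragmented nuclei, and pyknosed cells into mitotic or apoptotic.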

U2OS = assay: Multiplex assay against U2OS; format: toxicity, cell-based; conditions: human; summary of the method: as §1
[1] = 24 h, 1 µM, compound concentration 1 uM
[2] = 24 h, 10 µM, compound concentration 10 uM
[3] = 48 h, 1 µM, compound concentration 1 uM
[4] = 48 h, 10 µM, compound concentration 10 uM
[5] = 12 h, 1 µM, compound concentration 1 uM
[6] = 12 h, 10 µM, compound concentration 10 uM

In the case of COc1cc2ncnc(Nc3ccc(Oc4ccccc4)cc3C)c2cc1OC.Cl, the “Population Membrane Permeable-Phenotype (%)” value (HEK-293T; [1]) is reported as 2.13% and 1.59%, the “Population Mitochondria Different-Phenotype (%)” value (HEK-293T; [1]) is reported as 8.53% and 7.94% and the “Population Mitotic Cells (%)” value (HEK-293T; [1]) is reported as 81.3% and 83.16%. The “Population Normal (%)” value (HEK-293T; [1]) was 100%, the “Population Tubulin-Different-Phenotype (%)” value (HEK-293T; [1]) was 10.85% and 3.17% and the “Population Apoptotic (%)” value (HEK-293T; [2]) was 30.37% and 35.11%. The “Population Fragmented Nuclei (%)” value (HEK-293T; [2]) was 2.24% and 2.6%, the “Population Hoechst High Intensity Objects (%)” value (HEK-293T; [2]) was 0.22% and 0% and the “Population Membrane Permeable-Phenotype (%)” value (HEK-293T; [2]) was 0.66% and 0%. The “Population Mitochondria Different-Phenotype (%)” value (HEK-293T; [2]) was 13.58% and 21.05%, the “Population Mitotic Cells (%)” value (HEK-293T; [2]) was 69.63% and 64.89% and the “Population Normal (%)” value (HEK-293T; [2]) was 99.78% and 100%. For the same compound, the “Population Pyknosed Nuclei (%)” value (HEK-293T; [2]) was 30.2% and 85.06%, the “Total Cell Count” value (HEK-293T; [2]) was 448 and 154 and the “Population Fragmented Nuclei (%)” value (HEK-293T; [3]) was 2.53% and 2.04%. For the same compound, the “Population Healthy Nuclei (%)” value (HEK-293T; [3]) was 85.42% and 68.88%, the “Population Hoechst High Intensity Objects (%)” value (HEK-293T; [3]) was 0.14% and 0% and the “Population Membrane Permeable-Phenotype (%)” value (HEK-293T; [3]) was 4.9% and 2.96%. The “Population Mitochondria Different-Phenotype (%)” value (HEK-293T; [3]) was 14.29% and 17.78%, the “Population Mitotic Cells (%)” value (HEK-293T; [3]) was 92.22% and 73.68% and the “Population Normal (%)” value (HEK-293T; [3]) was 99.86% and 100%. The “Population Pyknosed Nuclei (%)” value (HEK-293T; [3]) was 12.06% and 29.08%, the “Population Apoptotic (%)” value (HEK-293T; [4]) was 20.37% and 26.73% and the “Population Fragmented Nuclei (%)” value (HEK-293T; [4]) was 1.69% and 2.03%. The “Population Healthy Nuclei (%)” value (HEK-293T; [4]) was 77.27% and 46.7%, the “Population Hoechst High Intensity Objects (%)” value (HEK-293T; [4]) was 0% and the “Population Membrane Permeable-Phenotype (%)” value (HEK-293T; [4]) was 2.35% and 1.09%. The “Population Mitochondria Different-Phenotype (%)” value (HEK-293T; [4]) was 53.61% and 47.83%, the “Population Mitotic Cells (%)” value (HEK-293T; [4]) was 79.63% and 73.27% and the “Population Normal (%)” value (HEK-293T; [4]) was 100%. The “Population Pyknosed Nuclei (%)” value (HEK-293T; [4]) was 21.04% and 51.27%, the “Population Apoptotic (%)” value (U2OS; [5]) was 43.18% and 56.25% and the “Population Fragmented Nuclei (%)” value (U2OS; [5]) was 1.46% and 3.77%. For the same compound, the “Population Healthy Nuclei (%)” value (U2OS; [5]) was 89.4% and 86.16%, the “Population Hoechst High Intensity Objects (%)” value (U2OS; [5]) was 0% and the “Population Membrane Permeable-Phenotype (%)” value (U2OS; [5]) was 0.23% and 2.92%. For the same compound, the “Population Mitochondria Different-Phenotype (%)” value (U2OS; [5]) was 0.47% and 9.49%, the “Population Mitotic Cells (%)” value (U2OS; [5]) was 56.82% and 43.75% and the “Population Normal (%)” value (U2OS; [5]) was 100%. The “Population Pyknosed Nuclei (%)” value (U2OS; [5]) was 9.15% and 10.06%, the “Population Tubulin-Different-Phenotype (%)” value (U2OS; [5]) was 0.47% and 0.73% and the “Population Apoptotic (%)” value (U2OS; [6]) was 37.93% and 21.21%. For the same compound, the “Population Fragmented Nuclei (%)” value (U2OS; [6]) was 2.47% and 2.03%, the “Population Healthy Nuclei (%)” value (U2OS; [6]) was 81.64% and 75.68% and the “Population Hoechst High Intensity Objects (%)” value (U2OS; [6]) was 0.27% and 0%. The “Population Membrane Permeable-Phenotype (%)” value (U2OS; [6]) was 11.74% and 10.71%, the “Population Mitotic Cells (%)” value (U2OS; [6]) was 62.07% and 78.79% and the “Population Normal (%)” value (U2OS; [6]) was 99.73% and 100%. For the same compound, the “Population Pyknosed Nuclei (%)” value (U2OS; [6]) was 15.89% and 22.3%, the “Population Tubulin-Different-Phenotype (%)” value (U2OS; [6]) was 14.09% and 5.36% and the “Total Cell Count” value (U2OS; [6]) was 366 and 148. For the same compound, the “Population Apoptotic (%)” value (U2OS; [1]) was 41.67% and 39.13%, the “Population Fragmented Nuclei (%)” value (U2OS; [1]) was 2.08% and 5.24% and the “Population Healthy Nuclei (%)” value (U2OS; [1]) was 88.99% and 83.81%. For the same compound, the “Population Hoechst High Intensity Objects (%)” value (U2OS; [1]) was 0%, the “Population Membrane Permeable-Phenotype (%)” value (U2OS; [1]) was 0.67% and 2.84% and the “Population Mitochondria Different-Phenotype (%)” value (U2OS; [1]) was 0.67% and 6.25%. The “Population Mitotic Cells (%)” value (U2OS; [1]) was 58.33% and 60.87%, the “Population Normal (%)” value (U2OS; [1]) was 100% and the “Population Pyknosed Nuclei (%)” value (U2OS; [1]) was 8.93% and 10.95%. For the same compound, the “Population Tubulin-Different-Phenotype (%)” value (U2OS; [1]) was 0.67% and 1.7%, the “Population Apoptotic (%)” value (U2OS; [2]) was 64.1% and 26.19% and the “Population Fragmented Nuclei (%)” value (U2OS; [2]) was 3.39% and 3.61%. The “Population Healthy Nuclei (%)” value (U2OS; [2]) was 79.01% and 71.08%, the “Population Hoechst High Intensity Objects (%)” value (U2OS; [2]) was 0% and the “Population Membrane Permeable-Phenotype (%)” value (U2OS; [2]) was 8.57% and 6.78%. For the same compound, the “Population Mitotic Cells (%)” value (U2OS; [2]) was 35.9% and 73.81%, the “Population Normal (%)” value (U2OS; [2]) was 100% and the “Population Pyknosed Nuclei (%)” value (U2OS; [2]) was 17.61% and 25.3%. For the same compound, the “Population Tubulin-Different-Phenotype (%)” value (U2OS; [2]) was 10.29% and 10.17%, the “Total Cell Count” value (U2OS; [2]) was 443 and 166 and the “Population Apoptotic (%)” value (U2OS; [3]) was 42.28% and 50%. For the same compound, the “Population Fragmented Nuclei (%)” value (U2OS; [3]) was 3.36% and 3.22%, the “Population Healthy Nuclei (%)” value (U2OS; [3]) was 87.01% and 84.5% and the “Population Hoechst High Intensity Objects (%)” value (U2OS; [3]) was 0%. For the same compound, the “Population Membrane Permeable-Phenotype (%)” value (U2OS; [3]) was 0.54% and 2.42%, the “Population Mitochondria Different-Phenotype (%)” value (U2OS; [3]) was 0% and 6.23% and the “Population Mitotic Cells (%)” value (U2OS; [3]) was 57.72% and 50%. For the same compound, the “Population Normal (%)” value (U2OS; [3]) was 100%, the “Population Pyknosed Nuclei (%)” value (U2OS; [3]) was 9.62% and 12.28% and the “Population Tubulin-Different-Phenotype (%)” value (U2OS; [3]) was 0.63% and 1.38%. The “Population Apoptotic (%)” value (U2OS; [4]) was 65.09% and 50%, the “Population Fragmented Nuclei (%)” value (U2OS; [4]) was 6.98% and 4.76% and the “Population Healthy Nuclei (%)” value (U2OS; [4]) was 79.05% and 76.19%. For the same compound, the “Population Hoechst High Intensity Objects (%)” value (U2OS; [4]) was 0%, the “Population Membrane Permeable-Phenotype (%)” value (U2OS; [4]) was 4.33% and 8.52% and the “Population Mitotic Cells (%)” value (U2OS; [4]) was 34.91% and 50%. The “Population Normal (%)” value (U2OS; [4]) was 100%, the “Population Pyknosed Nuclei (%)” value (U2OS; [4]) was 13.97% and 19.05% and the “Population Tubulin-Different-Phenotype (%)” value (U2OS; [4]) was 10.17% and 11.93%.
